Here are results for 12 compounds from ChEMBL document CHEMBL3351715, “Methylenedioxy flavonoids: assessment of cytotoxic and anti-cancer potential in human leukemia cells” (Eur J Med Chem, 2014).

In series [1] the test system is K562. The experiment in a line: Cytotoxicity against human K562 cells assessed as inhibition of cell proliferation at 20 uM after 72 hrs by trypan blue staining assay. Format: functional, cell-based. The essentials:
(§1)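 Trypan blue exclusion count of Jurkat, U937 or K562 cells (RPMI, 10% FCS, 37 °C, 5% CO2, 10 days' culture after thawing) exposed to compound from DMSO stock; controls received equal DMSO. Proliferation expressed relative to control; mean ± SD of three determinations, Student's t-test with p<0.05 taken as significant.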

Series [2] has as its system Jurkat. Description: Cytotoxicity against human Jurkat cells assessed as reduction in cell viability after 72 hrs by CellTiter-Glo luminescent cell viability assay. Format: functional, cell-based. The essentials: (§2)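 Leukemia cells in RPMI/10% FCS at 37 °C, 5% CO2 treated for 24, 48 or 72 h. Equal volume of CellTiter-Glo reagent added, 10 min in the dark at RT, ATP luminescence converted to viable cell number. Normalized to untreated control (%), etoposide as positive control; mean ± SD of three determinations; IC50 from concentration-response.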

Series [3] has as its system Jurkat. Description: Induction of apoptosis in human Jurkat cells assessed as caspase-3 cleavage at 20 uM after 48 hrs Western blotting method. Format: functional, cell-based. The procedure, abridged:
(§3)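 Jurkat cells (10⁷ per sample) treated up to 48 h, lysed on ice in hypertonic detergent buffer with protease inhibitors, cleared at 15,000 × g, 15 min, 4 °C. Separated by 10% SDS-PAGE, transferred to nitrocellulose, probed with anti-caspase 3 or anti-caspase 7 (1/1000) and HRP secondary; β-actin loading control.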

Series [4] concerns K562. Description: Cytostatic effect against human K562 cells at >30 uM after 72 hrs by trypan blue staining assay. Format: functional, cell-based. The essentials: as §1
The nature of series [5]: Cytotoxicity against human U937 cells assessed as reduction in cell viability after 72 hrs by CellTiter-Glo luminescent cell viability assay. Format: functional, cell-based. The note with it: U-937, 72 h. The procedure, abridged:
as §2

Series [6] deals with K562. The experiment in a line: Cytotoxicity against human K562 cells assessed as reduction in cell viability after 72 hrs by CellTiter-Glo luminescent cell viability assay. Format: functional, cell-based. To be noted: K562, 72 h. The essentials: as §2
In series [7] the test system is PBMC. Description: Cytotoxicity against human PBMC assessed as reduction in cell viability at 10 to 50 after 24 to 72 hrs by CellTiter-Glo luminescent cell viability assay. Format: cell-based. The essentials:
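PBMCs isolated from healthy donor buffy coats (blood diluted 1/3 in RPMI, Ficoll, 400 × g, 20 min), kept 24 h at 37 °C, 5% CO2, then treated 24–72 h. ATP read by CellTiter-Glo luminescence (10 min, dark, RT), normalized to untreated control (%); etoposide positive control; mean ± SD, n=3.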

Series [8] can be described thus: Cytotoxicity against human U937 cells assessed as cell viability at 10 uM after 72 hrs by trypan blue staining assay. To be noted: U-937, 72 h.
Series [9] deals with U-937. The experiment in a line: Cytotoxicity against human U937 cells assessed as inhibition of cell viability at 20 uM after 72 hrs by trypan blue staining assay. Format: functional, cell-based.
The subject of series [10] is Jurkat. Description: Cytotoxicity against human Jurkat cells assessed as cell viability at 10 uM after 72 hrs by trypan blue staining assay.
Series [11] concerns Jurkat. Description: Induction of apoptosis in human Jurkat cells assessed as caspase-7 cleavage at 20 uM after 48 hrs Western blotting method. Format: functional, cell-based. The essentials:
as §3

For series [12], the system named is K562. The experiment in a line: Cytotoxicity against human K562 cells assessed as reduction in cell viability after 24 to 72 hrs by CellTiter-Glo luminescent cell viability assay. It is filed as functional, cell-based. The procedure, abridged:
as §2

Series [13] concerns K562. Description: Cytotoxicity against human K562 cells assessed as inhibition of cell proliferation at 10 to 50 uM after 8 to 72 hrs by trypan blue staining assay. It is filed as functional, cell-based. The procedure, abridged:
as §1

Series [14] relates to Jurkat. Description: Cytotoxicity against human Jurkat cells assessed as inhibition of cell proliferation at 50 uM after 72 hrs by trypan blue staining assay. Format: functional. The procedure, abridged:
as §1

Series [15] can be described thus: Cytotoxicity against human U937 cells assessed as reduction in cell viability at 10 to 50 uM after 48 hrs by CellTiter-Glo luminescent cell viability assay. It is filed as functional, U-937. The essentials: as §2
Series [16] can be described thus: Cytotoxicity against human U937 cells assessed as inhibition of cell proliferation at 30 uM after 72 hrs by trypan blue staining assay. It is filed as functional. The note with it: U-937, 72 h. The procedure, abridged:
as §1

Series [17] is described as follows: Cytotoxicity against human U937 cells assessed as reduction in cell viability at 10 to 50 uM after 72 hrs by CellTiter-Glo luminescent cell viability assay. It is filed as functional, U-937. The procedure, abridged: as §2
In series [18] the test system is Jurkat. The experiment in a line: Cytotoxicity against human Jurkat cells assessed as inhibition of cell proliferation after 72 hrs by trypan blue staining assay. It is filed as functional, cell-based. The procedure, abridged:
as §1

The test system of series [19] is Jurkat. The experiment in a line: Cytotoxicity against human Jurkat cells assessed as reduction in cell viability after 24 to 72 hrs by CellTiter-Glo luminescent cell viability assay. It is filed as functional, cell-based. The procedure, abridged:
as §2

SMILES strings stand for the structures. Calls of active or inactive are those of the source. The rule behind the calls is not given here.

On to `COc1ccccc1/C=C/C(=O)c1ccc2c(c1O)OCO2`, for which the inhibition entry in series [1] and in series [9] was “Active” each time. For the same compound, the values for the IC50 in series [2], in series [5] and in series [6] were 13.7 µM, 11.4 µM and 42.3 µM, respectively. Besides, the outcome in [3], in series [4] and in series [11] was Active. Also, the Activity result in series [7] is on record as “Non-toxic”. Moreover, the viability at 10 µM in series [8] was determined as 55.4%; in series [10], 59%.

Turning to `COc1ccc(C2CC(=O)c3ccc4c(c3O2)OCO4)cc1OC` (configuration not stated), the viability at 10 µM is 80.4% in series [8] and 74.9% in series [10].

As to `COc1ccccc1C1CC(=O)c2ccc3c(c2O1)OCO3` (configuration not stated), the viability at 10 µM is 74% in series [8] and 83.2% in series [10].

Take `COc1ccc(-c2cc(=O)c3ccc4c(c3o2)OCO4)cc1OC`: the viability at 10 µM is 82.5% in [8] and 87.9% in [10].

Take `COc1ccc(/C=C/C(=O)c2ccc3c(c2O)OCO3)cc1OC`: the viability at 10 µM in series [8] came to 69.3%; in series [10], 77.5%.

Take `COc1ccc(/C=C/C(=O)c2ccc3c(c2O)OCO3)cc1`: the figures for the viability at 10 µM in series [8] and in series [10] were 80.9% and 80.6%, respectively.

As to `COc1ccc(-c2cc(=O)c3ccc4c(c3o2)OCO4)cc1`, the viability at 10 µM was 76.5% in series [8] and 81.2% in series [10].

In the case of `COc1ccc(C2CC(=O)c3ccc4c(c3O2)OCO4)cc1` (configuration not stated), the viability at 10 µM stood at 81.7% in [8] and 88.2% in series [10].

Consider `COc1cc(C2CC(=O)c3ccc4c(c3O2)OCO4)cc(OC)c1OC` (configuration not stated), for which the viability at 10 µM was determined as 68.3% in series [8] and 69.7% in series [10].

With `COc1cc(/C=C/C(=O)c2ccc3c(c2O)OCO3)cc(OC)c1OC`, the inhibition entry in [12] and in series [13] was “inactive” in each case. Besides, the inhibition at 50 µM in series [14] was found to be 70%. The “inhibition (INH)” value was found to be 35% in series [15] and 20% in series [17]. Also, the inhibition at 30 µM in series [16] was found to be 41%. Besides, in [7], the Activity entry is given as “Non-toxic”. The viability at 10 µM in series [8] is 64.4%; in series [10], 56.1%. The inhibition entry in series [18] and in series [19] was “Dose-dependent effect” each time.

Turning to `COc1cc(-c2cc(=O)c3ccc4c(c3o2)OCO4)cc(OC)c1OC`, the viability at 10 µM is 90.5% in [8] and 76% in series [10].

As to `COc1ccccc1-c1cc(=O)c2ccc3c(c2o1)OCO3`, the figures for the viability at 10 µM in series [8] and in series [10] were 82.7% and 91.6%, respectively.
